Measurements reported in ChEMBL document CHEMBL1126205, “Novel spirosuccinimides with incorporated isoindolone and benzisothiazole 1,1-dioxide moieties as aldose reductase inhibitors and antihyperglycemic agents” (1992).
Calls of active or inactive are those of the source. The calls are words filed in the database; no cut-off is given here.

What was measured:
Mus musculus = test: Antihyperglycemic activity measured as percent decrease in mice plasma glucose at 100 mg/Kg/day; assay type: functional
Method in brief: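 Male db/db (C57BL/KsJ) mice, 4–6 per group, dosed at 100 mg/kg per day. Plasma glucose of the drug-treated group is expressed as percent decrease relative to a vehicle-treated control group. Values are mean ± SE, with p < 0.05 marked.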

[1] = target: Aldo-keto reductase family 1 member B1 (Bos taurus) (UniProt P16116); test: In vitro aldose reductase inhibitory activity measured by NADPH-dependent inhibition of glyceraldehyde reduction in a partially purified bovine lens preparation at 10E-6 M
Method in brief: (§1)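 Aldose reductase partially purified from bovine lens. Inhibition of NADPH-dependent glyceraldehyde reduction is measured at the single stated concentration and reported as percent inhibition, the mean of two determinations.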

[2] = target: Aldo-keto reductase family 1 member B1 (Bos taurus) (UniProt P16116); test: NADPH-dependent inhibition of glyceraldehyde reduction by partially purified aldose reductase from bovine lens at 10e-5 M
Method in brief: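 Partially purified aldose reductase from bovine lens. Inhibition of NADPH-dependent glyceraldehyde reduction was measured at a single test concentration. Values are % inhibition of enzymatic activity, mean of two determinations.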

Rattus norvegicus [3] = test: In vivo galactitol inhibitory activity measured by its ability to inhibit galactitol accumulation in lens at 6 mg/Kg/day; NS=Not significant (% Inhibition); assay type: functional, organism-based; details: Lens of camera-type eye
Method in brief: (§2)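 Rats (n = 6) fed 20% galactose for 4 days, with compound given in the diet at the stated mg/kg per day. Galactitol accumulation in lens, sciatic nerve or diaphragm is scored as percent inhibition versus the non-treated group, as means of 3–8 drug-treated tissue samples. Dunnett's multiple comparison test applies; NS means p > 0.05.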

Rattus norvegicus [4] = test: In vivo galactitol inhibitory activity measured by its ability to inhibit galactitol accumulation in diaphragm at 6 mg/Kg/day; assay type: functional; method in brief: as §2
Rattus norvegicus [5] = test: In vivo galactitol inhibitory activity measured by its ability to inhibit galactitol accumulation in sciatic nerve at 6 mg/Kg/day; assay type: functional
Method in brief: (§3)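 Rats (n = 6) fed 20% galactose for 4 days, with compound given in the diet at the stated daily dose. Galactitol accumulation was measured in lens, sciatic nerve and diaphragm, and % inhibition was taken versus the nontreated group. Means are from three to eight drug-treated tissue samples. Dunnett's multiple comparison test was applied, with p > 0.05 reported as not significant.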

Rattus norvegicus [6] = test: In vivo galactitol inhibitory activity measured by its ability to inhibit galactitol accumulation in sciatic nerve at 3 mg/Kg/day; NS=Not significant (% Inhibition); assay type: functional, organism-based; method in brief: as §3
Rattus norvegicus [7] = test: In vivo galactitol inhibitory activity measured by its ability to inhibit galactitol accumulation in diaphragm at 3 mg/Kg/day; NS=Not significant (% Inhibition); assay type: functional, organism-based; method in brief: as §2
Rattus norvegicus [8] = test: In vivo galactitol inhibitory activity measured by its ability to inhibit galactitol accumulation in lens at 3 mg/Kg/day; NS=Not significant (% Inhibition); assay type: functional, organism-based; details: Lens of camera-type eye; method in brief: as §2
Rattus norvegicus [9] = test: In vivo galactitol inhibitory activity measured by its ability to inhibit galactitol accumulation in lens at 10 mg/Kg/day; assay type: functional; details: Lens of camera-type eye; method in brief: as §2
Rattus norvegicus [10] = test: In vivo galactitol inhibitory activity measured by its ability to inhibit galactitol accumulation in sciatic nerve at 10 mg/Kg/day; assay type: functional; details: Rattus norvegicus, Sciatic nerve; method in brief: as §3
[11] = target: Aldo-keto reductase family 1 member B1 (Bos taurus) (UniProt P16116); test: In vitro aldose reductase inhibitory activity measured by NADPH-dependent inhibition of glyceraldehyde reduction in a partially purified bovine lens preparation at 10E-7 M; method in brief: as §1
Rattus norvegicus [12] = test: In vivo galactitol inhibitory activity measured by its ability to inhibit galactitol accumulation in diaphragm at 10 mg/Kg/day; assay type: functional; method in brief: as §2

inhibition [1]	Compound	Decrease (Mus musculus)	further results
–	O=C1CC2(C(=O)N1)c1ccccc1S(=O)(=O)N2Cc1ccc(Br)cc1 (stereo unspecified)	37%	–
0%	O=C1CC2(C(=O)N1)c1ccccc1S(=O)(=O)N2Cc1ccccc1 (stereo unspecified)	<15%	inhibition [2]: 45%
–	O=C1CC2(C(=O)N1)c1ccccc1C(=O)N2Cc1ccc(Br)cc1 (stereo unspecified)	<15%	–
–	CCC(CC)N1C2(CC(=O)NC2=O)c2ccccc2S1(=O)=O (stereo unspecified)	31%	–
–	O=C(O)CN1C2(CC(=O)NC2=O)c2ccccc2S1(=O)=O (stereo unspecified)	–	inhibition [2]: 0%
–	O=C1CC2(C(=O)N1)c1ccccc1S(=O)(=O)N2Cc1ccc(Cl)cc1Cl (stereo unspecified)	19%	–
–	COc1ccc2c(C(=S)N(C)CC(=O)O)cccc2c1C(F)(F)F [TOLRESTAT]	–	inhibition (Rattus norvegicus [3]): inactive; inhibition in vivo at 6 mg/kg/day (Rattus norvegicus [4]): 80%; inhibition in vivo at 6 mg/kg/day (Rattus norvegicus [5]): 53%
0%	O=C1CC2(C(=O)N1)c1ccccc1S(=O)(=O)N2Cc1ccc(Br)cc1F (stereo unspecified)	48%	inhibition [2]: 52%
25%	O=C1CC2(C(=O)N1)c1ccccc1S(=O)(=O)N2Cc1ccc2ccccc2c1Br (stereo unspecified)	<15%	inhibition [2]: 59%
–	Cc1oc(-c2ccccc2)nc1CCOc1ccc(N2C3(CC(=O)NC3=O)c3ccccc3S2(=O)=O)cc1 (stereo unspecified)	<15%	–
56%	COc1ccc2c(c1)C(=O)N(C)C21CC(=O)NC1=O (stereo unspecified)	<15%	inhibition (Rattus norvegicus [6]): inactive; inhibition (Rattus norvegicus [7]): inactive; inhibition (Rattus norvegicus [8]): inactive
–	O=C1CC2(C(=O)N1)c1ccccc1C(=O)N2Cc1cccc(Br)c1 (stereo unspecified)	<15%	–
–	CCCCN1C2(CC(=O)NC2=O)c2ccccc2S1(=O)=O (stereo unspecified)	<15%	–
–	O=C1CC2(C(=O)N1)c1ccccc1C(=O)N2Cc1c(F)cccc1Cl (stereo unspecified)	<15%	–
–	O=C1CC2(C(=O)N1)c1ccccc1C(=O)N2Cc1ccc(I)cc1 (stereo unspecified)	<15%	–
–	Nc1ccc(CN2C3(CC(=O)NC3=O)c3ccccc3S2(=O)=O)cc1 (stereo unspecified)	<15%	–
–	O=C1CC2(C(=O)N1)c1ccccc1S(=O)(=O)N2c1ccc(Br)cc1 (stereo unspecified)	<15%	inhibition [2]: 0%
–	O=C1CC2(C(=O)N1)c1ccccc1S(=O)(=O)N2Cc1ccccc1F (stereo unspecified)	<15%	–
92%	O=C1CC2(C(=O)N1)C(=O)N(Cc1ccc(Br)cc1F)c1c(Cl)cccc12 (stereo unspecified)	<15%	inhibition in vivo at 10 mg/kg/day (Rattus norvegicus [9]): 36%; inhibition in vivo at 10 mg/kg/day (Rattus norvegicus [10]): 86%; inhibition [11]: 83%; inhibition in vivo at 10 mg/kg/day (Rattus norvegicus [12]): 84%
82%	CN1C(=O)c2cc3ccccc3cc2C12CC(=O)NC2=O (stereo unspecified)	<15%	inhibition in vivo at 10 mg/kg/day (Rattus norvegicus [9]): 14%; inhibition in vivo at 10 mg/kg/day (Rattus norvegicus [10]): 47%; inhibition [11]: 37%; inhibition in vivo at 10 mg/kg/day (Rattus norvegicus [12]): 59%
0%	CCCCN1C(=O)c2ccccc2C12CC(=O)NC2=O (stereo unspecified)	<15%	–
–	Cc1cc(CN2C3(CC(=O)NC3=O)c3ccccc3S2(=O)=O)ccc1Br (stereo unspecified)	<15%	–
–	CCCCCc1ccc(CN2C(=O)c3ccccc3C23CC(=O)NC3=O)cc1 (stereo unspecified)	<15%	–
15%	O=C1CC2(C(=O)N1)c1ccccc1S(=O)(=O)N2Cc1ccc(-c2ccccc2)cc1 (stereo unspecified)	<15%	inhibition [2]: 54%
–	CCN1C2(CC(=O)NC2=O)c2ccccc2S1(=O)=O (stereo unspecified)	<15%	–
